RGS4 inh: RGS4 inhibitors, primary screen, cell-based, HEK293 M3R inducible RGS4, calcium flux. B-score at 10 µM. 310,000 compounds, 0.45% hits. Fluo-4 calcium flux; stronger effect = higher value; triggered by carbachol at its EC20;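 active = B-score, a plate-corrected calcium signal, over three deviations above library mean, with baseline fluorescence within five deviations of library mean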;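 note: RGS4 expression induced by doxycycline in cells with stable M3 receptor; B-score is computed from the integrated fluorescence ratio over baseline after carbachol; higher B-score means a larger calcium signal and so more RGS4 inhibition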
Target sequence (P49798 whole entry, looked up): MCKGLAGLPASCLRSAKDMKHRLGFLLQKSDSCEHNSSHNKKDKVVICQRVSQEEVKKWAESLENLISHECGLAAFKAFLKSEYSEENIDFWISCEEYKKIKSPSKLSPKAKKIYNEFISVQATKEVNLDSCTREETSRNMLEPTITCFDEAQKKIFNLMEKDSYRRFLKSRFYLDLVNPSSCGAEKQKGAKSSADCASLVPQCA
MrgX1 antagonist: antagonists of human MrgX1 receptor, primary screen, HEK293 cells, Fluo-4 calcium flux; B-score at 10 µM; Mas-related G-protein coupled receptor member X1 (Homo sapiens), Q96LB2; 310,000 compounds, 1.3% hits; BAM8-22 antagonism; stronger effect = lower value;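 active = calcium-response B-score plate-corrected more than 3 library SD below zero, starting fluorescence within 5 deviations, no agonist response on first addition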;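 note: peak minus trough fluorescence over baseline after final BAM8-22 challenge near maximal dose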
Target sequence (Q96LB2 whole entry, looked up): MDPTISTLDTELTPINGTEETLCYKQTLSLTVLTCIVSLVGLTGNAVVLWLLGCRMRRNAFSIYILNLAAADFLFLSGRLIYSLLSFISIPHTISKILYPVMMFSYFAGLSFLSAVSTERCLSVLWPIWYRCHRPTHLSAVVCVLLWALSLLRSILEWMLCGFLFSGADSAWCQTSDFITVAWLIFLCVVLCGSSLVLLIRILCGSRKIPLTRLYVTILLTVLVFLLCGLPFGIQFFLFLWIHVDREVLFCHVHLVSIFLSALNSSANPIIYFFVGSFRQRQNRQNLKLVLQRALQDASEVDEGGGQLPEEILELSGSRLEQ
MrgX1 PAM: positive allosteric modulators of MrgX1, primary screen, HEK293 cells, Fluo-4 calcium flux | Mas-related G-protein coupled receptor member X1 (Homo sapiens), Q96LB2 | FDSS; stronger effect = higher value | B-score at 10 µM | 310,000 compounds, 0.63% hits;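 active = plate-corrected calcium response at least 3 library SD above typical, normal starting fluorescence, not activating the receptor alone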;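 note: compound read alongside a low EC10 to EC30 dose of BAM8-22 agonist; peak minus trough fluorescence over baseline measured at the second addition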
RGS4 act: RGS4 potentiators or activators, primary screen, cell-based, HEK293 M3R inducible RGS4, calcium flux; 310,000 compounds, 0.92% hits; carbachol calcium flux Fluo4; stronger effect = lower value; B-score at 10 µM; AID 463111, 2010;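 active = B-score of the integrated calcium signal more than 4 SD below the library mean, with starting fluorescence not abnormally high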;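 note: negative B-score means reduced calcium response which marks RGS4 activation or potentiation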
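Material: M3R-expressing HEK293 line, RGS4 induced by doxycycline | Schedule: Overnight RGS4 induction, 30 min dye load 37 °C, 20 min compound RT | Measured by: Fluo4 fluorescence kinetic imaging of calcium | Read-out: Integrated calcium ratio converted to B score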
MrgX1 agonist: agonists of human MrgX1 receptor, primary screen, HEK293 cells, Fluo-4 calcium flux | Mas-related G-protein coupled receptor member X1 (Homo sapiens), Q96LB2 | Fluo-4 calcium fluorescence, agonist mode; stronger effect = higher value | B-score at 10 µM | 310,000 compounds, 0.44% hits;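 active = calcium response B-score plate-corrected fluorescence ratio at least 3 library SD, with starting fluorescence B-score inside 5 SD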
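System – MrgX1-expressing HEK293 cells · Incubation – cells plated overnight, dye loaded 0.5 h 37 °C, 0.5 h room temperature · Technique – kinetic Fluo-4 NW fluorescence of intracellular calcium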
MrgX1 ag confirm: MrgX1 receptor agonists, duplicate retest, confirmation, HEK293 cells, Fluo-4 calcium flux; 600 compounds, 78% hits; shares compounds with MrgX1 agonist; AID 602412, 2012; Fluo-4 calcium fluorescence, FDSS; activation, % at 10 µM;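 active = calcium signal rise, corrected for plate position, at least 3 library SD high, with starting brightness within 5 such deviations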; note: reference of the scale not given here
HEK293 Ca flux: nonspecific calcium signal in parental HEK293, confirmation, counter-screen for MrgX1 antagonist project, parental HEK293 cells, Fluo-4 calcium flux. 4,000 compounds, 2% hits. AID 624111, 2012. fluorescence ratio F(max-min)/F0 at 10 µM. Fluo-4 calcium fluorescence, FDSS. shares compounds with MrgX1 antagonist;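 active = duplicate-averaged calcium fluorescence ratio at least three times the standard deviation of buffer wells, a nonspecific response in parental cells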
HEK293 Ca counter: calcium response in parental HEK293 cells, primary screen, counter-screen for MrgX1 allosteric activator project, cell-based, Fluo-4 calcium flux, duplicate. shares compounds with MrgX1 antagonist. Fluo-4 fluorescence ratio; stronger effect = higher value. fluorescence ratio F(max-min)/F0 at 10 µM. 4,000 compounds, 0.4% hits;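 active = calcium fluorescence ratio, averaged over duplicates, at least 3 SD of the buffer-well ratio, meaning a nonspecific response in receptor-free cells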;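 note: untransfected parental HEK293 lacking MrgX1 used as counterscreen for MrgX1 allosteric activators; fluorescence change taken during the second addition on a kinetic imager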
HEK293 Ca cntr2: calcium response in parental HEK293 cells, primary screen, counter-screen for MrgX1 agonist project, cell-based, Fluo-4 calcium flux, duplicate, agonist mode | Fluo-4 calcium fluorescence (FDSS); stronger effect = higher value | AID 624115, 2012 | fluorescence ratio F(max-min)/F0 at 10 µM | 4,000 compounds, 8.7% hits | shares compounds with MrgX1 antagonist;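 active = calcium fluorescence ratio at least three times the spread of buffer wells, meaning a non-specific response in parental cells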
Numbers stand for hits; n = inactive; x = not tested or not shown. Sampled rows, rich in hits. Any-hit rate of the full collection: about 3.5%.

SMILES | RGS4 inh | MrgX1 antagonist | MrgX1 PAM | RGS4 act | MrgX1 agonist | MrgX1 ag confirm | HEK293 Ca flux | HEK293 Ca counter | HEK293 Ca cntr2
COc1cccc(NC(=O)NCc2c(-c3ccccc3)noc2C)c1 | n | n | n | n | n | x | x | x | x
CCOc1c(Cl)cc(C(=O)Nc2ccccc2C(=O)O)cc1Cl | n | n | n | n | 48 | 78% | n | n | n
CN(C)CCOc1ccc2c(c1)Sc1ccccc1CC2=O | n | n | n | n | 55 | n | n | n | n
CCn1c(Cc2cccs2)nnc1SCC(=O)NC1CC1 | n | n | n | n | n | x | x | x | x
C=C(C)n1c(=O)[nH]c2ccccc21 | n | n | n | n | n | x | x | x | x
COC(=O)Cn1c(=O)c2c(n(Cc3ccccc3)c1=O)N/C(=C/c1ccc(Br)cc1)C2=O | n | n | n | n | 44.6 | 383.2% | n | n | 71.7
CCC1(C)NC(=O)N(CC(=O)Nc2sc3c(c2C(=O)OC)CCCCC3)C1=O (stereo not drawn) | n | n | n | n | 28 | 437% | n | n | 128
Nc1nc(-c2ccc3c(c2)CCO3)cs1 | n | n | n | n | 38.5 | 175.4% | n | n | n
CCCCCn1c(=N)c(S(=O)(=O)c2ccc(Cl)cc2)cc2c(=O)n3cccc(C)c3nc21 | n | n | n | n | 27 | 94% | n | n | n
Cc1nn(CCC(=O)O)c2nc(-c3cccnc3)cc(C(F)(F)F)c12 | n | n | n | n | n | x | x | x | x
S=C(NCc1ccc(Cl)cc1)NCc1ccco1 | n | n | n | n | n | x | x | x | x
CCOc1ccc(NC(=O)NC2CCCc3ccccc32)cc1 (stereo not drawn) | n | n | n | n | n | x | x | x | x
Cc1ccc(C(=O)NNC(=S)NC(=O)c2ccc(Cl)cc2Cl)cc1 | n | n | n | n | 131 | 585% | n | n | 116
Cc1c(C(=O)N/N=C/c2cccnc2)sc(N)c1C#N | n | n | n | n | n | x | x | x | x
CC(Oc1ccc(Cl)cc1Cl)C(=O)Nc1ccc(N2CCN(C)CC2)cc1 (stereo not drawn) | n | n | n | n | n | x | x | x | x
O=C(CCN1CCC(c2ccccc2)C1)c1cccs1 (stereo not drawn) | n | n | n | n | 44 | 140% | n | n | n
COc1cccc(CNC(=O)CN2CCC(c3nc4ccc(C)cc4[nH]3)CC2)c1 | n | n | n | n | n | x | x | x | x
O=c1[nH]c(=O)n(Cc2ccccc2)c2c1C(C(F)(F)F)(C(F)(F)F)N=C(c1ccco1)N2 | n | n | n | n | 41 | 223% | n | n | 58
O=C1Cc2ccccc2Sc2c(OCCN3CCCCC3)cccc21 | n | n | n | n | 27 | 203% | n | n | n
N#CC1(Nc2ccccc2)C(=O)Nc2ccccc21 (stereo not drawn) | n | n | n | n | 37 | 137% | n | n | n
CCOc1ccc(NCc2cccn2-c2nnc(N3CCC(C(=O)NCCCN4CCCCC4C)CC3)s2)cc1 (stereo not drawn) | n | n | n | n | n | x | x | x | x
CCCCNc1cc(C)nc(NCc2ccccc2)n1 | n | n | n | n | 28.7 | 240.8% | n | n | n
Cc1c(NC(=S)NC(=O)c2sc3ccccc3c2Cl)cccc1C(=O)O | n | n | n | n | n | x | x | x | x
CS(=O)(=O)Nc1ccc(C(=O)NCc2ccco2)cc1 | n | n | n | n | n | x | x | x | x
CCOc1ccc(N2C(=O)/C(=C/c3cccs3)N(CC(=O)OC)C2=S)cc1 | n | n | n | n | n | x | x | x | x
SMILES | RGS4 inh | MrgX1 antagonist | MrgX1 PAM | RGS4 act | MrgX1 agonist | MrgX1 ag confirm | HEK293 Ca flux | HEK293 Ca counter | HEK293 Ca cntr2
O=C(Cc1ccc(Cl)cc1Cl)OCC(=O)N1CCN(C(=O)c2ccco2)CC1 | n | n | n | n | 28.7 | n | n | n | n
CCc1[nH]nc2c1C(c1ccc(Br)s1)C(C#N)=C(N)O2 (stereo not drawn) | x | n | n | x | 48 | 146% | n | n | n
CCS(=O)(=O)C1=NN2C(=N)/C(=C\c3ccc(OC(=O)c4ccco4)c(OC)c3)C(=O)N=C2S1 | n | n | n | n | n | x | x | x | x
N=c1sccn1CC(=O)Nc1cccc(S(=O)(=O)N2CCCCCC2)c1 | n | n | n | n | n | x | x | x | x
Cc1ccc(-c2nn(-c3ccccc3)cc2/C=C2\SC(=S)N(CC(=O)O)C2=O)cc1 | n | n | n | n | n | x | x | x | x
CCCCC1CCc2[nH]nc(C(=O)O)c2C1 (stereo not drawn) | x | n | n | x | n | x | x | x | x
O=C(Nc1nnc(-c2ccccc2)o1)c1cc(Cl)sc1Cl | n | n | n | n | 43 | 442% | n | n | 88
COC(=O)Cc1nc(NC(=O)c2cccs2)sc1C | n | n | n | n | 28 | 149% | n | n | n
Cc1ccc(-c2[nH]c(-c3ccccc3)nc2SCC(=O)NCC2CCCO2)cc1 (stereo not drawn) | n | n | n | n | 34 | 239% | n | n | 49
O=C(O)CC1(CC(=O)Nc2ccc3sccc3c2)CCCCC1 | n | n | n | n | n | x | x | x | x
CCOC(=O)c1c(NC(=O)COC(=O)c2ccc(O)cc2)sc(C(=O)NC)c1C | n | n | n | n | n | x | x | x | x
CCOC(=O)Cn1c(CCC(=O)O)ccc1-c1ccc(F)cc1 | n | n | n | n | 45 | 170% | n | n | n
CCN(c1ccccc1)S(=O)(=O)c1csc(C(N)=O)c1 | n | n | n | n | n | x | x | x | x
CCCc1ccc(C(=O)NC(=O)c2ccccc2O)cc1 | n | n | n | n | 61 | 187% | n | n | 64
CCCc1[nH]n(-c2nc3ccccc3s2)c(=O)c1C=NCC1CCCO1 (stereo not drawn) | n | n | n | n | 51 | 187% | n | n | n
NC(=Nc1ccc(Cl)cc1)c1ccccc1 | n | n | n | n | 89.9 | 279.9% | n | n | 54.7

Screening data deposited in PubChem by Johns Hopkins Ion Channel Center.
